≈ marks a conversion by molar mass, not a printed value. Calls of active or inactive are those of the source. The rule behind the calls is not given here.
What was measured:
Streptococcus agalactiae = test: Antimicrobial activity against Streptococcus agalactiae by broth dilution technique; type: functional
Outline: (§1)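 Broth dilution in Mueller Hinton Broth. Compounds are dissolved in DMSO (never above 1% v/v final) and serially diluted. MIC is the lowest concentration giving complete growth inhibition.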

Haemophilus influenzae = test: Antimicrobial activity against Haemophilus influenzae by broth dilution technique; type: functional
Outline: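 Haemophilus Test Medium broth dilution. Compounds in DMSO are added to final dilutions, with DMSO at most 1% v/v. MIC is the lowest concentration completely inhibiting growth.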

Enterococcus faecalis = test: Antimicrobial activity against Streptococcus faecalis by broth dilution technique; type: functional; outline: as §1
[1] = tested on: Staphylococcus epidermidis; test: Antimicrobial activity against penicillin-resistant Staphylococcus epidermidis by broth dilution technique; type: functional
Outline: (§2)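 Broth dilution in Mueller Hinton Broth with compounds predissolved in DMSO (at most 1% v/v). Final concentrations ranged from 100 to 0.0015, and the inoculum was 5.10⁴ bacteria/mL. Plates were incubated at 37 °C for 24 h. MIC was taken as the lowest concentration giving complete growth inhibition.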

Saccharomyces cerevisiae = test: Antimicrobial activity against Saccharomyces cerevisiae ATCC 9763 upto 100 ug/ml by broth dilution technique; type: functional, organism-based
Outline: (§3)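 Fungi are tested by Sabouraud Liquid Medium dilution. Compounds are in DMSO, with DMSO at most 1% v/v final. Inoculum is 1×10³ fungi/mL, incubated 48 h at 30 °C. MIC is the lowest concentration completely inhibiting growth. For MFC, 100 µL of clear mixtures is subcultured into 1 mL fresh medium and read after 48 h at 30 °C.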

Staphylococcus aureus [2] = test: Antimicrobial activity against Staphylococcus aureus ATCC 25923 by broth dilution technique; type: functional; outline: as §1
Bacillus thuringiensis = test: Antimicrobial activity against Bacillus thuringiensis var. kurstaki BGSC 4D1 by broth dilution technique; type: functional; conditions: serovar kurstaki; outline: as §1
Priestia megaterium = test: Antimicrobial activity against Bacillus megaterium by broth dilution technique; type: functional; outline: as §1
[3] = tested on: Staphylococcus epidermidis; test: Antimicrobial activity against Staphylococcus epidermidis ATCC 12228 by broth dilution technique
Bacillus subtilis = test: Antimicrobial activity against Bacillus subtilis ATCC 6633 by broth dilution technique; type: functional; outline: as §1
Escherichia coli = test: Antimicrobial activity against Escherichia coli SPA27 upto 100 ug/ml by broth dilution technique; type: functional, organism-based; outline: as §1
Streptococcus pyogenes = test: Antimicrobial activity against Streptococcus pyogenes by broth dilution technique; type: functional
Outline: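 Tryptose Phosphate Broth dilution. Compounds are dissolved in DMSO, with DMSO at most 1% v/v final. MIC is taken as the lowest concentration with complete growth inhibition.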

Candida tropicalis = test: Antimicrobial activity against Candida tropicalis ATCC 1369 upto 100 ug/ml by broth dilution technique; type: functional, organism-based; outline: as §3
[4] = tested on: Staphylococcus haemolyticus; test: Antimicrobial activity against Staphylococcus haemolyticus by broth dilution technique; type: functional; outline: as §1
Staphylococcus aureus [5] = test: Antimicrobial activity against penicillin-resistant Staphylococcus aureus by broth dilution technique; type: functional; outline: as §2
Aspergillus niger = test: Antimicrobial activity against Aspergillus niger ATCC 6275 upto 100 ug/ml by broth dilution technique; type: functional, organism-based; outline: as §3
Micrococcus luteus = test: Antimicrobial activity against Sarcina lutea by broth dilution technique; type: functional; outline: as §1
Enterococcus faecium = test: Antimicrobial activity against Streptococcus faecium by broth dilution technique; type: functional; outline: as §1

| Structure (SMILES) | MIC (Streptococcus agalactiae) [mg/L] | MIC (Haemophilus influenzae) [mg/L] | MIC (Enterococcus faecalis) [mg/L] | MIC [1] [mg/L] | Activity (Saccharomyces cerevisiae) | MIC (Staphylococcus aureus [2]) [mg/L] | MIC (Bacillus thuringiensis) [mg/L] | MIC (Priestia megaterium) [mg/L] | MIC [3] [mg/L] | MIC (Bacillus subtilis) [mg/L] | Activity (Escherichia coli) | MIC (Streptococcus pyogenes) [mg/L] | Activity (Candida tropicalis) | MIC [4] [mg/L] | MIC (Staphylococcus aureus [5]) [mg/L] | Activity (Aspergillus niger) | MIC (Micrococcus luteus) [mg/L] | MIC (Enterococcus faecium) [mg/L] |
| --- | --- | --- | --- | --- | --- | --- | --- | --- | --- | --- | --- | --- | --- | --- | --- | --- | --- | --- |
| O=C1N/C(=N/c2nsc3ccccc23)S/C1=C\c1ccccc1[N+](=O)[O-] | > 100 | 1.5 (≈ 3.92 µM) | 100 (≈ 261 µM) | > 100 | inactive | 3 (≈ 7.84 µM) | 3 (≈ 7.84 µM) | > 100 | > 100 | > 100 | inactive | > 100 | inactive | > 100 | 50 (≈ 131 µM) | inactive | > 100 | > 100 |
| O=C1N/C(=N\c2nc3ccccc3s2)S/C1=C\c1cccc(Cl)c1 | > 100 | > 100 | > 100 | 12 (≈ 32.3 µM) | inactive | 25 (≈ 67.2 µM) | 6 (≈ 16.1 µM) | 12 (≈ 32.3 µM) | 6 (≈ 16.1 µM) | 12 (≈ 32.3 µM) | inactive | > 100 | inactive | > 100 | 25 (≈ 67.2 µM) | inactive | 12 (≈ 32.3 µM) | > 100 |
| O=C1N/C(=N/c2nsc3ccccc23)S/C1=C\c1ccccc1Cl | – | > 100 | – | – | inactive | > 100 | – | – | – | > 100 | inactive | – | inactive | – | – | inactive | – | – |
| O=C1N/C(=N\c2nccs2)S/C1=C\c1ccccc1 | 3 (≈ 10.4 µM) | 0.7 (≈ 2.44 µM) | 25 (≈ 87 µM) | 50 (≈ 174 µM) | inactive | 3 (≈ 10.4 µM) | 3 (≈ 10.4 µM) | 0.7 (≈ 2.44 µM) | 6 (≈ 20.9 µM) | 0.7 (≈ 2.44 µM) | inactive | > 100 | inactive | 6 (≈ 20.9 µM) | 25 (≈ 87 µM) | inactive | 3 (≈ 10.4 µM) | 25 (≈ 87 µM) |
| O=C1N/C(=N\c2nccs2)S/C1=C\c1cccc(Cl)c1 | 1.5 (≈ 4.66 µM) | 0.3 (≈ 0.932 µM) | 50 (≈ 155 µM) | 1.5 (≈ 4.66 µM) | inactive | 1.5 (≈ 4.66 µM) | 1.5 (≈ 4.66 µM) | 0.15 (≈ 0.466 µM) | 1.5 (≈ 4.66 µM) | 0.3 (≈ 0.932 µM) | inactive | 12 (≈ 37.3 µM) | inactive | 3 (≈ 9.32 µM) | 0.7 (≈ 2.18 µM) | inactive | 1.5 (≈ 4.66 µM) | 3 (≈ 9.32 µM) |
| O=C1N/C(=N/c2nsc3ccccc23)S/C1=C\c1ccccc1 | – | > 100 | – | – | inactive | > 100 | – | – | – | > 100 | inactive | – | inactive | – | – | inactive | – | – |
| O=C1N/C(=N\c2nccs2)S/C1=C\c1ccccc1[N+](=O)[O-] | 12 (≈ 36.1 µM) | 0.7 (≈ 2.11 µM) | 50 (≈ 150 µM) | 25 (≈ 75.2 µM) | inactive | 6 (≈ 18.1 µM) | 6 (≈ 18.1 µM) | 3 (≈ 9.03 µM) | 12 (≈ 36.1 µM) | 6 (≈ 18.1 µM) | inactive | 25 (≈ 75.2 µM) | inactive | 12 (≈ 36.1 µM) | 3 (≈ 9.03 µM) | inactive | 12 (≈ 36.1 µM) | 25 (≈ 75.2 µM) |
| COc1ccc(/C=C2\S/C(=N/c3nccs3)NC2=O)cc1 | 3 (≈ 9.45 µM) | 0.3 (≈ 0.945 µM) | > 100 | 12 (≈ 37.8 µM) | inactive | 12 (≈ 37.8 µM) | 3 (≈ 9.45 µM) | 1.5 (≈ 4.73 µM) | 6 (≈ 18.9 µM) | 1.5 (≈ 4.73 µM) | inactive | 12 (≈ 37.8 µM) | inactive | 12 (≈ 37.8 µM) | 3 (≈ 9.45 µM) | inactive | 6 (≈ 18.9 µM) | > 100 |

Reference: ChEMBL document CHEMBL1142406, “2-Heteroarylimino-5-benzylidene-4-thiazolidinones analogues of 2-thiazolylimino-5-benzylidene-4-thiazolidinones with antimicrobial activity: synthesis and structure-activity relationship” (2008)
